Compound activity deposited in PubChem by several laboratories.
The list is not random: actives were taken first. Their share in the collection is about 1.6%.
HKDC1 inhibitor – HKDC1 hexokinase inhibitors, primary screen, biochemical, fluorescence, uHTS; 340,000 compounds, 0.16% hits; AID 493160, 2011; recombinant HKDC1, G6PDH/diaphorase resazurin coupled fluorescence; Q2TB90; inhibition, % at 20 µM;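 active = inhibition above about 35% when tested at 20 µM, limit read from the data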;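 note: plate controls were DMSO wells with enzyme for no effect and DMSO wells lacking enzyme for full effect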
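Assay system: recombinant HKDC1 hexokinase; detection: coupled resazurin fluorescence, excitation 525 nm, emission 613 nm; benchmarks: DMSO-plus-enzyme-mix negative control, buffer-substituted positive control; compound dosing: single 20 µM dose; schedule: 90 min at room temperature in dark; also added: glucose plus 1 mM ATP as hexokinase substrates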
CTSL1 counter – Fasciola hepatica cathepsin L1 inhibitors, primary screen, counter-screen for PFM18AAP inhibitor project, biochemical, QFRET, fluorogenic peptide substrate; inhibition, % at 5.96 µM; 300,000 compounds, 0.49% hits; AID 1906, 2009; recombinant F. hepatica cathepsin L1, Z-Leu-Arg-MCA fluorescence;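 active = inhibition above the mean of all tested compounds plus 3 SD, set per screening campaign, cut at about 17% in these data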;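 note: 0% = plate median of test compound wells and 100% = 1 µM Z-Phe-Ala-diazomethylketone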
UCH37 DUB inh – inhibitors of human UCH37 deubiquitinase, primary screen, biochemical, Ub-AMC cleavage, fluorescence; Ubiquitin carboxyl-terminal hydrolase isozyme L5 (Homo sapiens), Q9Y5K5; purified proteasome/UCH37; inhibition, % (no concentration beside the values); 330,000 compounds, 0.33% hits; AID 588478, 2011;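 active = mean inhibition over replicate wells above about 20%, limit read from the data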;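 note: 0% = compound-free wells with enzyme and 100% = wells lacking proteasome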
Target sequence (Q9Y5K5 whole entry, looked up): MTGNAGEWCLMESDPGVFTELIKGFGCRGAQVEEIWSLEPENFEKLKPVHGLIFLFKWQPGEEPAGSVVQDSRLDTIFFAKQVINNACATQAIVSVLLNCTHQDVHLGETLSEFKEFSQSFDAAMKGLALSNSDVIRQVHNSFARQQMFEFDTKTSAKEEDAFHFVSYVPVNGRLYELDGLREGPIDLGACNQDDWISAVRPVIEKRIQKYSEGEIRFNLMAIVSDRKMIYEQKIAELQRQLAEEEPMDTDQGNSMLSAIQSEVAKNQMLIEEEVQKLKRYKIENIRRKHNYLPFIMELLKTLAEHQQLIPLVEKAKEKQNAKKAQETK
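Material: Human UCH37 enzyme supplied as purified proteasome complex | Schedule: 30 min compound-proteasome preincubation then 25 min substrate reaction, room temperature | Detection: AMC fluorescence from Ub-AMC cleavage, excitation 355 nm, emission 460 nm | Benchmarks: Wells without proteasome as full block, compound-free enzyme plus substrate as uninhibited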
TDP2 absorb – human TDP2 enzyme inhibitors, primary screen, biochemical, epi absorbance, recombinant enzyme | 370,000 compounds, 0.34% hits | inhibition, % at 12.8 µM | T5PNP hydrolysis, p-nitrophenol absorbance 415 nm | Tyrosyl-DNA phosphodiesterase 2 (Homo sapiens), O95551;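 active = inhibition above the mean of all tested compounds plus 3 SD, set per campaign, cut at about 25% in these data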;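 note: 0% = DMSO with enzyme and 100% = buffer with substrate but no TDP2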
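System: recombinant human TDP2 / Amount: 120 nM TDP2 per well / Also added: 5 mM T5PNP chromogenic substrate / Doses: 12.8 µM single point, 1% DMSO / Incubation: 2 h at 37 °C / Detection: p-Nitrophenol epi absorbance / Evaluation: % inhibition relative to enzyme-containing and enzyme-free wells / Repeats: singlicate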
PAD4 inh – human PAD4 inhibitors, primary screen, biochemical, fluorescence polarization, 1536-well format; Protein-arginine deiminase type-4 (Homo sapiens), Q9UM07; recombinant PAD4, RCA probe fluorescence polarization; inhibition, % at 6.36 µM; 330,000 compounds, 0.41% hits; AID 485272, 2010;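 active = percent inhibition above a cutoff equal to the mean of all tested compounds plus 3 SD, cut at about 15% in these data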;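 note: 0% = PAD4 with RCA probe and DMSO and 100% = probe without PAD4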
GSTO1 inh – inhibitors of recombinant GSTO1, primary screen, counter-screen for RBBP9 inhibitor project, biochemical, fluorescence polarization. activity-based probe fluorescence polarization. inhibition, % at 5.96 µM. AID 1974, 2009. Glutathione S-transferase omega-1 (Homo sapiens), P78417. 300,000 compounds, 1.1% hits;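 active = inhibition above the campaign mean inhibition plus 3 SD, cut at about 35% in these data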;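 note: 0% = GSTO1-1 with DMSO and 100% = wells lacking GSTO1-1 enzyme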
GSTO1 inh conf – GSTO1 inhibitor hit confirmation, counter-screen for RBBP9 inhibitor project, biochemical, fluorescence polarization, triplicate; shares compounds with GSTO1 inh; recombinant GSTO1, probe fluorescence polarization; inhibition, % at 5.96 µM; 2,400 compounds, 54% hits;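 active = inhibition above the primary screen's cutoff, its mean inhibition plus 3 SD, cut at about 35% in these data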;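 note: loss of polarization as inhibitors block binding of rhodamine sulfonate ester activity probe; 0% = GSTO1 with DMSO and 100% = wells lacking GSTO1 enzyme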
GSTO1 ABPP inh – inhibitors of purified human GSTO1, late-stage follow-up, biochemical, gel ABPP, SE-Rh probe, percent inhibition. inhibition, % at 1 µM. 130 compounds, 30% hits. recombinant GSTO1, gel ABPP SE-Rh probe fluorescence. shares compounds with GSTO1 inh;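 active = inhibition of the enzyme GSTO1 above about 75%, limit read from the data; inactive = inhibition below that limit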
An asterisk follows results filed as active; . = not tested or not shown.

SMILES	HKDC1 inhibitor	CTSL1 counter	UCH37 DUB inh	TDP2 absorb	PAD4 inh	GSTO1 inh	GSTO1 inh conf	others
O=C(O)Cc1cc(I)c(Oc2ccc(O)c(I)c2)c(I)c1	.	2	.	.	-7	62*	56*
COc1ccc(NS(=O)(=O)c2cccc(C(=O)NNC(=O)c3ccccc3O)c2)cc1	-13	1	0	-9	3	47*	9
CN(C[C@H](Cc1ccccc1)N(C[C@H](c1ccccc1)N(CCc1ccccc1)N=O)N=O)N=O	5	2	4	-1	0	1	.
COCCNC(=O)C(=O)N/N=C(\C)CC(=O)Nc1ccc(Cl)cc1Cl	-11	-4	.	-16	-3	71*	8
CCN(CC)P(=O)(Nc1ccc(Br)cc1)c1c(C)nn(CCC#N)c1NC(=O)c1ccc(Cl)cc1 (centres undefined)	2	1	4	-2	-4	47*	23
O=C(NC1CCCC1)c1ccc2nc(-c3ccco3)c(-c3ccco3)nc2c1	28	7	-81	.	7	63*	38*
CCOC(=O)c1c(C)[nH]c(C)c1C(=O)COC(=O)c1cccc(S(=O)(=O)NC)c1	3	-2	0	-2	-4	40*	22
Cn1c(Cl)c(C=NOC(=O)c2ccccc2Cl)c2ccccc21	.	.	1	.	.	.	.
O=C(COc1ccccc1/C=C1\SC(=O)NC1=O)Nc1ccccc1	0	2	0	7	-2	-15	.
CC(=NNC(=S)NCc1ccccc1)c1ccccc1	.	.	3	.	.	.	.
Cc1cc(C)c2ccc(C=NO)nc2c1O	.	.	2	.	.	.	.
CC(=NNC(=O)c1ccccc1-n1cccc1)C1CC1	.	.	5	.	.	.	.
O=S1(=O)c2cccc3cccc(c23)N1CCBr	13	5	-34	-14	0	45*	51*
Cc1ccc(S(=O)(=O)Oc2ccc(C=NNC(=O)c3cccnc3)cc2)cc1	.	.	2	.	.	.	.
Cc1ccc(C(=O)N/N=c2\oc3ccccc3cc2C(N)=O)cc1	1	6	.	-13	0	-3	.
CC(=O)C(=Nc1ccccc1Cl)NNc1ccc(Cl)cc1	5	0	3	-3	-2	40*	10
CNC(=O)COC(=O)c1cc(-c2ccco2)nc2ccccc12	13	-3	-234	2	4	40*	9
CCOC(=O)[C@H]1[C@H]2COc3ccc(Br)cc3[C@@H]2N2C(=O)N(c3ccc(F)cc3)C(=O)[C@@]12C	7	.	-2	6	4	.	.
COc1ccc(C(=O)N/N=C/c2ccc3cccc(O)c3n2)cc1	1	3	.	-5	-26	41*	6
COc1ccccc1-c1nnc(NC(=O)C(C)SC2=NCCS2)s1 (centres undefined)	-2	0	2	-2	11	48*	62*
COc1cc(-c2ccc(NC(C)=O)c(OC)c2)ccc1NC(C)=O	2	-2	1	4	-1	6	.
O=C1C(Cl)=C(NCCCO)C(=O)c2ccccc21	1	11	19	12	-11	62*	9
O=C(CCl)N1CCCC1c1ccc2c(c1)OCCO2 (centres undefined)	0	75*	.	0	1	55*	70*	GSTO1 ABPP inh=7
COc1ccc(NC(=O)NCCC2=CCCCC2)cc1	-6	-3	4	4	0	64*	10
